Bioassay records: PubChem BioAssay, Johns Hopkins Ion Channel Center
KCNQ1 inh = inhibitors of human KCNQ1 channel, primary screen, cell-based, thallium flux, high-throughput; Potassium voltage-gated channel subfamily KQT member 1 (Homo sapiens), P51787; CHO-K1 KCNQ1, FluxOR thallium flux fluorescence; stronger effect = higher value; B-score at 10 µM; hit rate 1.3% among 310,000; AID 2642, 2010;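 active means compounds whose thallium flux B-score, printed positive for inhibition, exceeds three library SD while starting fluorescence stays within three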;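 further: channel opened by potassium depolarization with thallium stimulus after 20 min compound exposure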
hERG rescue = hERG rescue from dofetilide block, primary screen, cell-based, CHO-hERG, FluxOR thallium flux, dofetilide IC70 | hit rate 0.51% among 310,000 | activation (rescue from dofetilide block), less the hit threshold, % at 10 µM | AID 1511, 2009 | Voltage-gated inwardly rectifying potassium channel KCNH2 (Homo sapiens), Q12809 | dofetilide IC70 present;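 active means activation above the mean of controls blocked by dofetilide plus 5 SD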;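 further: thallium influx through hERG after potassium depolarization seen as dye fluorescence rise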
KCNK3 block = human KCNK3 channel inhibitors, primary screen, CHO cells, FluxOR thallium flux, B-score; hit rate 0.84% among 340,000; Potassium channel subfamily K member 3 (Homo sapiens), O14649; FluxOR fluorescence; stronger effect = lower value; B-score at 10 µM; AID 602410, 2012;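 active means B-score under library mean minus 4 SD, starting fluorescence ratio at most library mean plus 5 SD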;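 further: more negative B-score means stronger inhibition of thallium flux through KCNK3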
KCNK9 inh = KCNK9 potassium channel inhibitors, primary screen, HEK293 cells, thallium flux. Potassium channel subfamily K member 9 (Homo sapiens), Q9NPC2. FluxOR thallium flux fluorescence; stronger effect = lower value. B-score at 10 µM. hit rate 1.2% among 310,000;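 active means ratio B-score over 3 SD below the library mean, with starting fluorescence within 5 SD of its mean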;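 further: negative B-score means less thallium flux so channel inhibition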
KCNQ1 pot = potentiators or activators of KCNQ1 channel, primary screen, cell-based, thallium flux, high-throughput; hit rate 0.35% among 310,000; AID 2648, 2010; CHO-K1 KCNQ1, thallium flux FluxOR fluorescence; stronger effect = higher value; B-score at 10 µM;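 active means fluorescence ratio B-score, a plate-corrected score, at least three library SD, with initial intensity B-score within 5 SD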
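Schedule – 37 °C overnight plating, 90-min dark dye load, 20-min compound pretreatment · System – stable KCNQ1 CHO-K1 line · Probe or stimulus – thallium- and potassium-containing depolarizing buffer · Measured by – kinetic FluxOR fluorescence, 10 s baseline plus 110 s post-stimulus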
KCNK9 block conf = KCNK9 potassium channel inhibitors, confirmation, HEK293 cells, thallium flux, duplicate | shares compounds with KCNK9 inh | hit rate 43% among 4,900 | AID 492992, 2010 | FluxOR thallium flux fluorescence | inhibition, % at 10 µM;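 active means thallium signal inhibited by more than 5 SD of the compound-free buffer control wells, on both duplicate plates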;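 further: 0% = assay buffer control wells without compound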
Kir21 sel = mouse Kir2.1 channel inhibition, confirmation, selectivity assay for KCNK9 modulator project, cell-based, HEK293, thallium flux. Kir2.1 cells, FluxOR thallium flux fluorescence. AID 492993, 2010. hit rate 4% among 4,900. inhibition, % at 10 µM. shares compounds with KCNK9 inh;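 active means thallium signal drop more than 5 SD beyond the mean of the no-compound control wells, seen in both duplicate plates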;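 further: signal is fluorescence rise after thallium addition divided by baseline fluorescence; plate controls were assay buffer only for no effect and full block by chlorpromazine control for full effect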
HEK293 Tl ctr = thallium flux in non-induced HEK293 cells, confirmation, counter-screen for KCNK9 inhibitor project, cell-based, second counter screen, non-induced KCNK9-HEK293; shares compounds with KCNK9 inh; FluxOR thallium flux; inhibition, % at 10 µM; hit rate 40% among 4,900;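 active means thallium signal drop beyond 5 SD of the untreated control mean, on both duplicate plates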;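 further: plate controls were buffer only IC0 wells for no effect and SID17386958 at its maximal inhibitory level for full effect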
An asterisk follows results filed as active; i = inactive; · = no result shown. The list is not random: actives were taken first. Their share in the collection is about 3.1%.

SMILES | KCNQ1 inh | hERG rescue | KCNK3 block | KCNK9 inh | KCNQ1 pot | KCNK9 block conf | Kir21 sel | HEK293 Tl ctr
CCNC(=O)c1ccc2c(c1)C1C3CCC(C3)C1C(c1ccccc1)N2 (configuration not stated) | i | -10.5 | i | i | i | · | · | ·
CCc1nnc(NC(=O)CSc2nc(C)cs2)s1 | i | -9.6 | i | i | i | · | · | ·
CCNc1nc(CN2CCOCC2)nc2sc3c(c12)CCC3 | i | -5.0 | i | i | i | · | · | ·
O=C1S/C(=C\c2ccc(N3CCOCC3)o2)C(=O)N1Cc1ccc(F)cc1 | · | · | i | · | · | · | · | ·
CN(Cc1ccccc1F)C(=O)c1ccc(Oc2ccccc2)cc1 | i | -13.8 | i | i | i | i | i | i
Cc1cc(-n2cnc(-c3cn[nH]c3C)n2)no1 | i | -5.7 | i | i | i | · | · | ·
Cc1cccc(N2CCN(C(=O)Cc3ccccc3[N+](=O)[O-])CC2)c1C | i | -2.5 | i | i | i | i | i | i
CCOC(=O)c1c(NC(=O)CSc2nnc(-c3ccccc3)o2)sc(C(C)=O)c1C | i | -8.3 | i | i | i | · | · | ·
COc1cc(C(=O)OC(C)CN2CCCCC2)cc(OC)c1OC (configuration not stated) | i | -15.9 | i | i | i | · | · | ·
CC(=C/c1ccc(C(C)C)cc1)/C=N/NC(=O)CSc1ccccn1 | i | -2.0 | i | -19.7* | i | 60.5%* | i | 45.0%*
COc1ccc(-c2csc(NC(=S)NC(=O)c3cc4ccccc4o3)n2)cc1Br | i | -0.3 | i | i | i | · | · | ·
Cc1ccc(C(=O)NCC(=O)NCC(=O)OCC(=O)c2cccs2)cc1 | i | -7.1 | i | i | i | · | · | ·
Cc1cccc(COCC(Cc2ccccc2)N2CCN(C(=O)c3cccc(C)c3)CCC2=O)c1 (configuration not stated) | i | -13.4 | i | i | i | i | i | i
CC1=C(C(=O)OC2CCCCC2)C(c2ccc(F)cc2)NC(=O)N1 (configuration not stated) | i | -4.1 | i | i | i | · | · | ·
CNCc1cc(Br)c(OCC(=O)Nc2ccccc2OC)c(OC)c1 | i | -20.9 | i | i | i | · | · | ·
CCOc1ccc(NS(=O)(=O)c2ccc(C(=O)N3CCCC(C)C3)cc2)cc1 (configuration not stated) | i | -13.7 | i | i | i | i | i | i
Cc1ccc(C)c(OCc2cc(C(=O)NC(c3ccccn3)C(F)(F)F)no2)c1 (configuration not stated) | i | -3.6 | i | i | i | · | · | ·
CCc1ccc(Nc2n[n+](-c3ccccc3)c(-c3c(Cl)cccc3Cl)s2)cc1 | i | -24.6 | i | i | i | · | · | ·
